Test results published in publication PMC4430720 (British Journal of Cancer, 2015).
Like-named read-outs stand apart in the source and are kept apart here. Marks after values point to notes of the source that are not given here. Where a SMILES comes first, the peptide text is derived from it. Bridges are numbered along the chain shown (N, C = ends). [ ]: non-standard residue; d: D form. βAla = NCCC(=O)O

Tests used:
[1] = test system: high-grade squamous intraepithelial lesions; conditions: intralesional injections; ref Solares et al, 2009; cited from earlier work
[2] = type: in vivo, NIH nu/nu nude mice; conditions: 100 μg 99mTc-radiolabelled CIGB-300 intratumour in 0.2 or 0.5 ml PBS
How it was run: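 Female 6–8-week NIH nu/nu mice carried subcutaneous SiHa xenografts (5 × 10^6 cells, right inguinal flank). At 150 mm3, tumours received 100 μg 99mTc-labelled test compound in 0.025, 0.05, 0.2 or 0.5 ml PBS. Planar gamma-camera images were taken immediately and at 0.25, 1, 4, 24, 48 h. Tumour ROI signal was expressed as percent of the total initial image.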

B23/NPM = experiment: In situ B23/NPM expression in tumour biopsies by immunohistochemistry; type: in vivo, human
How it was run: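 Paraffin-embedded tumour biopsies were taken before and after the three treatment cycles. After deparaffinisation, sections were immunostained with a human B23/NPM monoclonal primary antibody and a commercial immunostaining kit, developed with peroxidase and counterstained with hematoxylin. Pre/post values were compared by paired Student's t-test or Wilcoxon test, chosen by the Shapiro–Wilk normality result.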

histamine = experiment: Histamine levels in plasma; type: in vivo, human; conditions: both groups
How it was run: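 Stage IIB cervical carcinoma patients received 35 or 70 mg intralesionally. Plasma histamine was measured by commercial EIA before, immediately after, and 5, 15, 30 and 60 min after the first administration. Spearman rank correlation was run between histamine and plasma peptide concentration, and between histamine and allergic-reaction severity.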

[3] = Safety evaluation: local and systemic adverse events; type: in vivo, human; conditions: both groups
How it was run: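 Patients received 35 or 70 mg intralesionally once daily for three consecutive days at weeks 1, 3 and 5. Local and systemic adverse events and routine laboratory parameters were recorded. Systemic toxicity was followed for 24 h after each dose, with cardiovascular monitoring during injection and vital signs. The probability of exceeding 30% grade 3 events per group was estimated.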

[4] = test system: stage IIB cervical cancer; experiment: Therapeutic response by MRI; type: in vivo, human; conditions: 1-year follow-up
How it was run: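 MRI response was graded by RECIST before and after three peptide cycles, then quarterly for 1 year. Follow-up came after chemoradiotherapy: cisplatin 40 mg m−2 weekly for 6 weeks with 5040 cGy external beam in 28 fractions, then 2600 cGy intracavitary in four fractions. CT and abdominal/gynaecological ultrasonography were used to detect metastasis.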

[5] = Pharmacokinetics of unincorporated CIGB-300 in plasma; type: in vivo, human; conditions: both groups; highest levels only during the first hour after injection
[6] = test system: human cervical cancer SiHa cells; experiment: Antitumour activity of different CIGB-300 regimens; type: in vivo, NIH nu/nu nude mice; conditions: 200 μg intratumoural per injection, tumour volume by caliper
[7] = type: in vivo, human; conditions: for Biological half-life (tumour): corrected for radioactive decay; for AUC24 (tumour): tumour uptake curve over 24 h; for Maximum uptake (mg CIGB-300): tumour uptake, two sites 0.5 ml each
How it was run: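 The first patient dose was 99mTc-labelled and injected at two equidistant points, ~2 cm deep (0.5 ml each). Whole-body gamma-camera images were taken at 10 min and 1, 2, 4, 8, 12, 24 h, with tumour static views at 3 and 24 h. Uptake was quantified by MIRD methodology, with tumour mass from baseline MRI. Half-life used decay-corrected fits, and AUC used mono/biexponential fits.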

[8] = 2 ml at a single tumour site, ref Soriano-García et al, 2013, cited from earlier work

CSCC[C@@H]1NC(=O)[C@H](Cc2c[nH]c3ccccc23)NC(=O)[C@@H](NC(=O)CCNC(=O)[C@H](CCC(N)=O)NC(=O)[C@@H]2CCCN2C(=O)[C@@H]2CCCN2C(=O)[C@H](CCCNC(=N)N)NC(=O)[C@H](CCCNC(=N)N)NC(=O)[C@H](CCCNC(=N)N)NC(=O)[C@H](CCC(N)=O)NC(=O)[C@H](CCCNC(=N)N)NC(=O)[C@H](CCCNC(=N)N)NC(=O)[C@H](CCCCN)NC(=O)[C@H](CCCCN)NC(=O)[C@H](CCCNC(=N)N)NC(=O)CN)CSSC[C@@H](C(=O)O)NC(=O)[C@H]([C@@H](C)O)NC(=O)CNC(=O)[C@H](CC(C)C)NC(=O)[C@H](Cc2c[nH]cn2)NC(=O)[C@H](CCCNC(=N)N)NC(=O)[C@@H]2CCCN2C(=O)[C@H](CO)NC1=O [CIGB-300] (H-GRKKRRQRRRPPQ[βAla]CWMSPRHLGTC-OH; disulfide 15-25; N-terminus and C-terminus assumed)
Patients with full histological regression [1]: 19% | Patients with significant colposcopic response [1]: 90% | Previously positive patients with negative human papillomavirus DNA [1]: 48% | CIGB-300 tumour uptake, higher injection volume [2]: worse tumour uptake | B23/nucleophosmin expression at the nucleoplasm (B23/NPM; after CIGB-300 treatment): not considerably modified | Patients with reduced nucleolar B23/NPM expression after CIGB-300 treatment (B23/NPM; evaluated patients of both groups): 10 out of the 12 | Levels of in situ B23/NPM in tumour biopsies, post CIGB-300 (B23/NPM; group I (35 mg), N=6, mean±s.d., baseline 56.0±17.6, Student's t-test p 0.14): 36.4±18.9 | Time to return of plasmatic histamine to normal levels (1 ng ml^−1) (histamine; after first injection, rapid increase first): 15 min | Overall histamine median when grade 1 allergic-like events occurred (histamine; plasma): 0.7 ng/mL | Overall histamine median when grade 2 allergic-like events occurred (histamine; plasma): 3.5 ng/mL | Blood counts and serum chemistry values, baseline vs post-treatment [3]: no differences | Deaths because of disease progression, whole trial ([4]; both groups): four | Deaths because of disease progression, group I ([4]; group I (35 mg)): three | CIGB-300 levels in blood over time [5]: near undetectable after 8 h | Three cycles of three consecutive daily injections [6]: minimal frequency required to reduce tumour growth | Biological half-life (tumour) ([7]; group I 35 mg, N=6, mean±s.d.): 3.9±0.9 (2.6–5.5) h | Biological half-life (tumour) ([7]; group II 70 mg, N=7, mean±s.d.): 6.2±1.9 (3.5–10.1) h | Maximum uptake (mg CIGB-300 per g tumour) ([7]; group II 70 mg, tumour mass estimated by MRI, N=6, mean±s.d.): 1.1±0.8 (0.4–2.7) ^b mg g^−1 | Maximum tumour uptake, 70 mg compared with 35 mg ([7]; mean values, P=0.01): two-fold higher | AUC24 (tumour) ([7]; group I 35 mg, N=6, mean±s.d.): 132±72.2 (45.3–235) mg h | AUC24 (tumour) ([7]; group II 70 mg, N=7, mean±s.d.): 385±167 (90.3–646) mg h | Maximum uptake (mg CIGB-300) ([7]; group I 35 mg intralesional, N=6, mean±s.d.): 16.1±8.9 (3.8–27.2) mg | Maximum uptake (mg CIGB-300) ([7]; group II 70 mg intralesional, N=7, mean±s.d.): 31.3±12.9 (9.9–48.7) mg | Maximum tumour uptake ([8]; 35 mg): 14.9 ± 6.4 mg | Maximum tumour uptake ([8]; 70 mg): 10.4 ± 8.3 mg
